# Screens deposited in PubChem by several laboratories.
# Rows were chosen to be rich in hits. Some 1.9% of all compounds tested hit in one or more screens of this group.
# TLR9-MyD88 inh – inhibitors of TLR9-MyD88 association in cells, primary screen, cell-based, CHO, BLA complementation, fluorescence; Toll-like receptor 9 (Homo sapiens) + Myeloid differentiation primary response protein …; CCF4 FRET ratio; inhibition, % at 4.98 µM; 340,000 compounds, 0.21% hits; AID 504734, 2011;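 active = inhibition above the mean over all tested compounds plus 3 SD, cut at about 21% in these data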;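 note: 0% = DMSO only wells and 100% = clavulanate BLA inhibitor control wells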
# NOD2 RIPK2 PPI – NOD2-RIPK2 binding disruptors in cells, primary screen, fluorescence, CHO cells, BLA complementation | CCF4 ratio | inhibition, % at 4.98 µM | 360,000 compounds, 0.38% hits | AID 624267, 2012; in the data active = inhibition above about 21%;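 note: 0% = vehicle only and 100% = reference blocker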
# MC4R antag cAMP – MC4R antagonists of cAMP signaling, primary screen, cell-based, TR-FRET, antagonist arm of biased-ligand search. inhibition, % at 6.5 µM. AID 540295, 2011. 360,000 compounds, 0.48% hits. Melanocortin receptor 4 (Homo sapiens), P32245. MC4R-expressing cells, MTII-stimulated cAMP, LANCE TR-FRET;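 active = inhibition above its plate's cutoff, the mean of tested wells on that plate plus 3 SD, cut at about 29% in these data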;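 note: 0% = Melanotan II alone and 100% = Melanotan II plus saturating MCL0020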
#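 Material: U2OS-MC4R stable cell line | Reagent: Melanotan II challenge after compound preincubation | Doses: One concentration, 6.5 µM nominal | Incubation: 30-min compound preincubation, 1-h Melanotan II challenge, 1-h detection, room temperature | Signal: TR-FRET cAMP assay | Replicates: One well per compound, no replicates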
# MC4R ag barr – MC4R agonists recruiting beta-arrestin, primary screen, cell-based, luminescence, agonist arm of biased-ligand search; AID 540308, 2011; activation, % at 8.9 µM; 360,000 compounds, 0.98% hits; U2OS MC4R beta-arrestin complementation; percent of melanotan II response, DMSO zero; Melanocortin receptor 4 (Homo sapiens), P32245;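 active = activation above a per-plate cutoff, the mean activation of sample wells on that plate plus 3 SD, cut at about 8% in these data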
# NTR1 agonist – agonists of human NTR1, primary screen, imaging, U2OS cells, beta-arrestin-GFP, high content | NTR1-U2OS beta-arrestin-GFP spot imaging, agonist mode | Neurotensin receptor type 1 (Homo sapiens), P30989 | 330,000 compounds, 0.17% hits | activation, % at 20 µM;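 active = activation at or above 40% of the spot to cytoplasm intensity ratio, with at least 20 cells analyzed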;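 note: 0% = DMSO without peptide and 100% = 100 nM NTR1 peptide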
# TLR4 MyD88 comp – inhibitors of TLR4-MyD88 association in cells, primary screen, cell-based, HeLa CL3-4, BLA complementation, FRET ratio | Toll-like receptor 4 (Homo sapiens) + Myeloid differentiation primary response protein … | HeLa CL3-4 TLR4/MyD88 BLA complementation | inhibition, % at 8.4 µM | 200,000 compounds, 0.18% hits | AID 861, 2007; in the data active = inhibition above about 25%;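 note: 0% = vehicle and 100% = reference inhibitor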
# Target sequence (O00206 whole entry, looked up): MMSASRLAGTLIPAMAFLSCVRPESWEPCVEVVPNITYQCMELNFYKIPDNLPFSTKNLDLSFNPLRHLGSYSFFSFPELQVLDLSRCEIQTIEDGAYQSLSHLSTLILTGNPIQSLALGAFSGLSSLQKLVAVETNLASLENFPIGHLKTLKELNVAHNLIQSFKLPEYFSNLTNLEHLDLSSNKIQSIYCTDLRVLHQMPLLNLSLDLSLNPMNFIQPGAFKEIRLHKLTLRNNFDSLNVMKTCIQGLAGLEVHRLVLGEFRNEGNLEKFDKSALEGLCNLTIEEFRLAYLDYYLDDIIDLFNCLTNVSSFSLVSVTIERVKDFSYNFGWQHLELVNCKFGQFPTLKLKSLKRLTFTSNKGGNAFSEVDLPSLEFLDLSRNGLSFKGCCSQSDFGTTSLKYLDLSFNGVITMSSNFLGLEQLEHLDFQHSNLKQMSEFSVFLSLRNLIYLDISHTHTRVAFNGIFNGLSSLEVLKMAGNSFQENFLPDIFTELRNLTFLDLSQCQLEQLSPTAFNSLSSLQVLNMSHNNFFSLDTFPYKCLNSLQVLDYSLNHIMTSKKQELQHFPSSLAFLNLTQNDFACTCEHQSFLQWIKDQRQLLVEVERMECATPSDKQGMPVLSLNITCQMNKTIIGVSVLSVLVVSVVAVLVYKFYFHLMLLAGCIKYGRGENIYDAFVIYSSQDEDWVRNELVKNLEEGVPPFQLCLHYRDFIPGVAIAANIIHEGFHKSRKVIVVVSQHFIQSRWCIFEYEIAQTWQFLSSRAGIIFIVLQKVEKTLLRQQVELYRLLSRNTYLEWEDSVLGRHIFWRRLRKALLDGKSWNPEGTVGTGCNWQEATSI
# Target sequence (Q99836 whole entry, looked up): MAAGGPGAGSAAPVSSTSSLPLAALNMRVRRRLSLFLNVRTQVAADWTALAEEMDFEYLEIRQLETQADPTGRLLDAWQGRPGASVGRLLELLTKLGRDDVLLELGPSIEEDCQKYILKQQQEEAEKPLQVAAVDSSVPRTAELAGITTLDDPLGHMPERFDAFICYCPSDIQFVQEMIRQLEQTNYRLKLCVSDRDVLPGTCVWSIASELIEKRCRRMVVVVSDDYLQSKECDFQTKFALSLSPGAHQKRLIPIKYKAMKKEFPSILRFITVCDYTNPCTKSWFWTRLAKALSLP
# TLR4 MyD88 cnf – TLR4-MyD88 association inhibitors, retest, confirmation, cell-based, HeLa CL3-4, BLA complementation, FRET ratio | 350 compounds, 50% hits | shares compounds with TLR4 MyD88 comp | inhibition, % at 8.4 µM | CCF4 FRET ratio | AID 941, 2007;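 active = mean inhibition across three repeat runs above about 25% carried over from the earlier screen, limit read from the data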;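 note: plate controls were DMSO only for no effect and clavulanic acid blocking BLA at full dose for full effect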
# BLA inh HeLa – counter-screen for TLR4-MyD88 inhibitors: beta-lactamase reporter inhibitors. shares compounds with TLR4 MyD88 comp. HeLa BLA reporter, CCF4 FRET ratio. AID 1237. inhibition, % at 8.4 µM. 350 compounds, 63% hits;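 active = mean inhibition over three repeats above about 26% taken from the earlier screen, limit read from the data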;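 note: HeLa cells stably expressing beta-lactamase reporter as counterscreen for TLR4-MyD88 inhibitors; 0% = DMSO and 100% = clavulanic acid full inhibition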
# The depositor's hits bear a star; . = no result given.
SMILES,TLR9-MyD88 inh,NOD2 RIPK2 PPI,MC4R antag cAMP,MC4R ag barr,NTR1 agonist,TLR4 MyD88 comp,TLR4 MyD88 cnf,BLA inh HeLa
COc1cc(C(C)=O)ccc1OCC(=O)Nc1ccc(Cl)c(S(=O)(=O)N2CCOCC2)c1,-10,2,15,-1,9,.,.,.
Nc1c(C(=O)Nc2ccc3c(c2)OCCO3)nnn1Cc1ccc(Br)cc1,-2,14,2,8.4*,5,.,.,.
Cc1csc(-c2nc3ccccc3n2C(C(=O)NC(C)(C)C)c2cc3ccccc3o2)c1 (stereo not drawn),.,-1,.,.,.,.,.,.
COCC(C)NC(=O)CCS(=O)(=O)c1nc(-c2ccc(OC)cc2)cc(C(F)(F)F)n1 (stereo not drawn),-9,-10,10,-1,15,-5,.,.
COCCCn1c(SCCc2ccccc2)nc2cc(OC)c(OC)cc2c1=N,-3,8,14,9.4*,31,-7,.,.
Cc1cccc(-n2ncc3c(N4CCCC4)ncnc32)c1,3,-9,4,-1,5,6,.,.
CCOc1ccc(C2C=C(c3ccccc3)Nc3ncnn32)cc1 (stereo not drawn),.,.,.,.,2,27*,24,41*
Cc1c(C(=O)Nc2cccnc2Cl)oc2ccccc12,3,2,1,11*,12,.,.,.
COc1cc(NC(=S)N2CCCCC2C)cc(OC)c1OC (stereo not drawn),-1,4,0,-1,-1,-12,.,.
CCn1c(SCC(=O)NCc2ccccc2)nc2nc3c(cc2c1=O)CCCC3,2,3,11,-4,1,25*,-4,4
N#Cc1sc2nc(-c3cccs3)cc(-c3ccccc3)c2c1N,6,8,23,5,9,46*,48*,82*
CCCCCn1c2c(c(=N)c3ccccc31)CCC2,-4,-13,6,0,3,.,.,.
COc1cc(/C=C2\CCC/C(=C\c3ccc(O)c(OC)c3)C2=O)ccc1O,-2,4,13,30*,56*,.,.,.
COc1ccc(CNC(=O)COC(=O)c2cc(-c3ccc(Cl)s3)nc3ccccc23)cc1,-8,-3,0,9.2*,2,2,.,.
CCCCOC(=O)CSc1nnc(-c2cc(OC)c(OC)c(OC)c2)o1,-1,-2,-11,1,3,26*,17,-8
COc1ccc(C2C=C(c3ccccc3)Nc3nc(NC(C)=O)nn32)cc1 (stereo not drawn),.,.,.,.,-2,36*,31*,56*
O=C(CCl)N(c1ccccc1)C1CCCCC1,-15,-5,3,9.1*,1,1,.,.
O=S(=O)(Nc1cccnc1)c1cccc(C(F)(F)F)c1,-6,-1,6,-1,0,-1,.,.
O=C(Cn1c(=O)oc2ccccc21)N1CCN(S(=O)(=O)c2ccccc2)CC1,-18,0,7,2,0,.,.,.
COc1ccccc1C(O)(c1ccccc1)c1ccccc1OC,-10,-9,-1,3,.,.,.,.
COc1ccccc1-c1sc2cc3c(cc2c1C#Cc1cncn1C)OCO3,-4,-4,11,0,13,.,.,.
CS(=O)(=O)c1ccc(C(=O)OC2CCOC2=O)cc1[N+](=O)[O-] (stereo not drawn),1,-6,32*,-3,1,.,.,.
N#Cc1ccc2c(c1)nnn2-c1ccccc1,.,-15,4,-2,-1,.,.,.
